# Measured values taken from ChEMBL document CHEMBL1142888, “Synthesis, antimicrobial, and anti-inflammatory activities of novel 2-(1-adamantyl)-5-substituted-1,3,4-oxadiazoles and 2-(1-adamantylamino)-5-substituted-1,3,4-thiadiazoles” (2007).
# Key:
# Type in all cases: functional
# Staphylococcus aureus [1] = assay: Antimicrobial activity against Staphylococcus aureus IFO 3060 at 200 ug/disc after 24 hrs; conditions: IFO 3060, 24 h, read-out: IZ
# Candida albicans = assay: Antimicrobial activity against Candida albicans IFO 0583 at 200 ug/disc after 48 hrs; conditions: IFO 0583, 48 h, read-out: IZ
# Rattus norvegicus [2] = assay: Antiinflammatory effect on carrageenan-induced paw oedema Sprague-Dawley rat assessed as reduction of paw oedema at 60 mg/kg, ip; design: scale not given: the % may be the effect or the level left; conditions: route intraperitoneal
# How it was run: (§1)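 Rats in groups of five, acclimatised two days, given compound (20, 40, 60 mg/kg) or indomethacin (10 mg/kg) i.p. as suspension in 1 ml 0.5% aqueous carboxymethyl cellulose 1 h before 0.1 ml 1% carrageenin in saline into right hind plantar tissue; left paw got saline. Paw volume by water plethysmometer at 4 h; % protection vs vehicle control; mean ± S.E.M., Student's t test.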
# Rattus norvegicus [3] = assay: Antiinflammatory effect on carrageenan-induced paw oedema Sprague-Dawley rat assessed as reduction of paw oedema at 40 mg/kg, ip; design: scale not given: the % may be the effect or the level left; conditions: route intraperitoneal; how it was run: as §1
# Escherichia coli [4] = assay: Antimicrobial activity against Escherichia coli IFO 3301 at 200 ug/disc after 24 hrs; conditions: IFO 3301, 24 h, read-out: IZ
# Bacillus subtilis [5] = assay: Antimicrobial activity against Bacillus subtilis IFO 3007 at 200 ug/disc after 24 hrs; conditions: IFO 3007, 24 h, read-out: IZ
# Rattus norvegicus [6] = assay: Antiinflammatory effect on carrageenan-induced paw oedema Sprague-Dawley rat assessed as reduction of paw oedema at 20 mg/kg, ip; design: scale not given: the % may be the effect or the level left; conditions: route intraperitoneal; how it was run: as §1
# Pseudomonas aeruginosa = assay: Antimicrobial activity against Pseudomonas aeruginosa IFO 3448 at 200 ug/disc; conditions: read-out: IZ
# Staphylococcus aureus [7] = assay: Antimicrobial activity against Staphylococcus aureus IFO 3060 after 24 hrs; conditions: IFO 3060, 24 h
# Bacillus subtilis [8] = assay: Antimicrobial activity against Bacillus subtilis IFO 3007 after 24 hrs; conditions: IFO 3007, 24 h
# Escherichia coli [9] = assay: Antimicrobial activity against Escherichia coli IFO 3301 after 24 hrs; conditions: IFO 3301, 24 h
# Rattus norvegicus [10] = assay: Antiinflammatory effect on carrageenan-induced paw oedema Sprague-Dawley rat assessed as reduction of paw oedema at 10 mg/kg, ip; design: scale not given: the % may be the effect or the level left; conditions: route intraperitoneal; how it was run: as §1
MIC (Staphylococcus aureus [7]) [µg/mL],MIC (Bacillus subtilis [8]) [µg/mL],MIC (Escherichia coli [9]) [µg/mL],SMILES,zone of inhibition at 200 µg/disc (Staphylococcus aureus [1]) [mm],zone of inhibition at 200 µg/disc (Candida albicans) [mm],Activity (Rattus norvegicus [2]) [%],Activity (Rattus norvegicus [3]) [%],zone of inhibition at 200 µg/disc (Escherichia coli [4]) [mm],zone of inhibition at 200 µg/disc (Bacillus subtilis [5]) [mm],Activity (Rattus norvegicus [6]) [%],zone of inhibition at 200 µg/disc (Pseudomonas aeruginosa) [mm],Activity (Rattus norvegicus [10]) [%]
,,,O=[N+]([O-])c1cc(-c2nnc(C34CC5CC(CC(C5)C3)C4)o2)cc([N+](=O)[O-])c1,< 10,< 10,3.66,5.22,< 10,< 10,4.16,< 10,
,,,Brc1ccc(-c2nnc(C34CC5CC(CC(C5)C3)C4)o2)cc1,< 10,< 10,13.01,13.15,< 10,14,11.6,< 10,
2,,,Clc1ccc(-c2nnc(NC34CC5CC(CC(C5)C3)C4)s2)cc1,18,< 10,37.11,37.02,12,16,21.63,< 10,
1,0.5,2,O=C(NNC(=S)NC12CC3CC(CC(C3)C1)C2)c1ccc([N+](=O)[O-])cc1,20,< 10,,,19,24,0.76,15,
,,,O=C(NNC(=S)NC12CC3CC(CC(C3)C1)C2)c1ccc(Cl)cc1,< 10,< 10,,,< 10,13,9.11,< 10,
,,,Fc1ccc(-c2nnc(C34CC5CC(CC(C5)C3)C4)o2)cc1,< 10,< 10,38.62,29.15,< 10,12,11.72,< 10,
,4,,O=C(NNC(=S)NC12CC3CC(CC(C3)C1)C2)c1cccs1,< 10,< 10,,2.16,10,18,0.96,< 10,
,,,Fc1ccc(-c2nnc(NC34CC5CC(CC(C5)C3)C4)s2)cc1,14,< 10,39.35,35.55,10,10,18.02,< 10,
,,,Clc1ccc(-c2nnc(C34CC5CC(CC(C5)C3)C4)o2)cc1,< 10,< 10,50.71,44.66,10,13,34.5,< 10,
2,2,1,O=[N+]([O-])c1ccc(-c2nnc(NC34CC5CC(CC(C5)C3)C4)s2)cc1,16,< 10,10.74,10.1,17,18,9.11,12,
,,,COc1ccc2c(c1)c(CC(=O)O)c(C)n2C(=O)c1ccc(Cl)cc1 [INDOMETHACIN],,,,,,,,,60.4
,,,C1C2CC3CC1CC(c1nnc(C45CC6CC(CC(C6)C4)C5)o1)(C2)C3,< 10,10,71.52,68.97,< 10,< 10,44.27,< 10,
,,,Brc1ccc(-c2nnc(NC34CC5CC(CC(C5)C3)C4)s2)cc1,< 10,< 10,14.16,13.38,< 10,< 10,12.51,< 10,
